Test results from ChEMBL document CHEMBL1135826, “Antimicrobial peptides: synthesis and antibacterial activity of linear and cyclic drosocin and apidaecin 1b analogues” (2002).
Converted amounts (≈) assume the structure as drawn. Where a SMILES comes first, the peptide text is derived from it. The star is where a group is joined. βGal = OC[C@H]1O[C@@H](*)[C@H](O)[C@@H](O)[C@H]1O; X1 = OC[C@H]1O[C@H](*)[C@H](O)[C@@H](O)[C@H]1O

Key:
Acinetobacter baumannii = assay: Minimum inhibitory concentration (lowest peptide concentration) required to prevent visible bacterial growth after 18 hr of incubation at 37 C in Mueller-Hinton broth against Acinetobacter baumannii 118A; format: functional
In short: (§1)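 Broth microdilution susceptibility test per NCCLS guidelines, in Mueller–Hinton broth with about 1.5–2.0 × 10^5 CFU/mL inoculum. Plates were incubated 18 h at 37 °C. MIC was taken as the lowest peptide concentration with no visible growth. Strains were ATCC strains or clinical isolates; E. coli O18:K1:H7 Bort is an encapsulated isolate from neonatal spinal fluid, and the S. aureus isolate is MRSA.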

Escherichia coli [1] = assay: Minimum inhibitory concentration (lowest peptide concentration) required to prevent visible bacterial growth after 18 hr of incubation at 37 C in Mueller-Hinton broth against Escherichia coli D21; format: functional; in short: as §1
Escherichia coli [2] = assay: Minimum inhibitory concentration (lowest peptide concentration) required to prevent visible bacterial growth after 18 hr of incubation at 37 C in Mueller-Hinton broth against Escherichia coli D22; format: functional; in short: as §1
Escherichia coli [3] = assay: Minimum inhibitory concentration (lowest peptide concentration) required to prevent visible bacterial growth after 18 hr of incubation at 37 C in Mueller-Hinton broth against Escherichia coli O18:K1:H7; format: functional; in short: as §1
Klebsiella pneumoniae [4] = assay: Minimum inhibitory concentration (lowest peptide concentration) required to prevent visible bacterial growth after 18 hr of incubation at 37 C in Mueller-Hinton broth against Klebsiella pneumoniae 22; format: functional; in short: as §1
Klebsiella pneumoniae [5] = assay: Minimum inhibitory concentration (lowest peptide concentration) required to prevent visible bacterial growth after 18 hr of incubation at 37 C in Mueller-Hinton broth against Klebsiella pneumoniae 79; format: functional; in short: as §1
Salmonella enteritidis [6] = assay: Minimum inhibitory concentration (lowest peptide concentration) required to prevent visible bacterial growth after 18 h of incubation at 37 C in Mueller-Hinton broth against […]; format: functional, Salmonella enterica subsp. enterica serovar Enteritidis; settings: Salmonella enterica; in short: as §1
[7] = system: Staphylococcus epidermidis; assay: Minimum inhibitory concentration (lowest peptide concentration) required to prevent visible bacterial growth after 18 hr of incubation at 37 C in Mueller-Hinton broth against Staphylococcus epidermidis 4; format: functional; in short: as §1
Staphylococcus aureus = assay: Minimum inhibitory concentration (lowest peptide concentration) required to prevent visible bacterial growth after 18 hr of incubation at 37 C in Mueller-Hinton broth against Staphylococcus aureus G; format: functional; in short: as §1
Salmonella typhimurium = assay: Minimum inhibitory concentration (lowest peptide concentration) required to prevent visible bacterial growth after 18 hr of incubation at 37 C in Mueller-Hinton broth against Salmonella Typhimurium ATCC 14028; format: functional, Salmonella enterica subsp. enterica serovar Typhimurium; settings: Salmonella enterica; in short: as §1
Pseudomonas aeruginosa = assay: Minimum inhibitory concentration (lowest peptide concentration) required to prevent visible bacterial growth after 18 hr of incubation at 37 C in Mueller-Hinton broth against Pseudomonas aeruginosa ATCC 27853; format: functional; settings: ATCC 27853, 18 h; in short: as §1
Escherichia coli [8] = assay: Minimum inhibitory concentration (lowest peptide concentration) required to prevent visible bacterial growth after 18 hr of incubation at 37 C in Mueller-Hinton broth against Escherichia coli ATCC 25922; format: functional; settings: ATCC 25922, 18 h; in short: as §1
Escherichia coli [9] = assay: Minimum inhibitory concentration (lowest peptide concentration) required to prevent visible bacterial growth after 18 hr of incubation at 37 C in Mueller-Hinton broth against Escherichia coli ML-35; format: functional; in short: as §1
Salmonella enteritidis [10] = assay: Minimum inhibitory concentration (lowest peptide concentration) required to prevent visible bacterial growth after 18 hr of incubation at 37 C in Mueller-Hinton broth against Salmonella enteritidis D5; settings: Salmonella enterica

Row | Compound | MIC (Acinetobacter baumannii) [µM] | MIC (Escherichia coli [1]) [µM] | MIC (Escherichia coli [2]) [µM] | MIC (Escherichia coli [3]) [µM] | MIC (Klebsiella pneumoniae [4]) [µM] | MIC (Klebsiella pneumoniae [5]) [µM] | MIC (Salmonella enteritidis [6]) [µM] | MIC [7] [µM] | MIC (Staphylococcus aureus) [µM] | MIC (Salmonella typhimurium) [µM] | MIC (Pseudomonas aeruginosa) [µM] | MIC (Escherichia coli [8]) [µM] | MIC (Escherichia coli [9]) [µM] | MIC (Salmonella enteritidis [10]) [µM]
1 | CC[C@H](C)[C@H](NC(=O)[C@@H]1CCCN1C(=O)[C@H](CCCN=C(N)N)NC(=O)[C@@H]1CCCN1C(=O)[C@H](Cc1c[nH]cn1)NC(=O)[C@H](CO)NC(=O)[C@@H](NC(=O)[C@@H]1CCCN1C(=O)[C@H](CCCN=C(N)N)NC(=O)[C@@H]1CCCN1C(=O)[C@H](CO)NC(=O)[C@H](Cc1ccc(O)cc1)NC(=O)[C@@H]1CCCN1C(=O)[C@H](CCCN=C(N)N)NC(=O)[C@@H]1CCCN1C(=O)[C@H](CCCCN)NC(=O)CN)[C@@H](C)O[C@H]1O[C@H](CO)[C@H](O)[C@H](O)[C@H]1O)C(=O)N[C@@H](CCCN=C(N)N)C(=O)N[C@H](C(=O)O)C(C)C (H-GKPRPYSPRPT(X1)SHPRPIRV-OH) | > 128 | > 64 | 2 (≈ 4.72 µg/mL) | 2 (≈ 4.72 µg/mL) | 32 (≈ 75.5 µg/mL) | 32 (≈ 75.5 µg/mL) | 4 (≈ 9.44 µg/mL) | > 64 | > 64 | 8 (≈ 18.9 µg/mL) | > 128 | 2 (≈ 4.72 µg/mL) | 2 (≈ 4.72 µg/mL) | 2 (≈ 4.72 µg/mL)
2 | CC[C@H](C)[C@H](NC(=O)[C@@H]1CCCN1C(=O)[C@H](CCCN=C(N)N)NC(=O)[C@@H]1CCCN1C(=O)[C@H](Cc1c[nH]cn1)NC(=O)[C@H](CO)NC(=O)[C@@H](NC(=O)[C@@H]1CCCN1C(=O)[C@H](CCCN=C(N)N)NC(=O)[C@@H]1CCCN1C(=O)[C@H](CO)NC(=O)[C@H](Cc1ccc(O)cc1)NC(=O)[C@@H]1CCCN1C(=O)[C@H](CCCN=C(N)N)NC(=O)[C@@H]1CCCN1C(=O)[C@H](CCCCN)NC(=O)CN)[C@@H](C)O[C@@H]1O[C@H](CO)[C@H](O)[C@H](O)[C@H]1O)C(=O)N[C@@H](CCCN=C(N)N)C(=O)N[C@H](C(=O)O)C(C)C (H-GKPRPYSPRPT(βGal)SHPRPIRV-OH) | > 128 | > 64 | 2 (≈ 4.72 µg/mL) | 2 (≈ 4.72 µg/mL) | 16 (≈ 37.8 µg/mL) | 8 (≈ 18.9 µg/mL) | 4 (≈ 9.44 µg/mL) | > 64 | > 64 | 8 (≈ 18.9 µg/mL) | > 128 | 4 (≈ 9.44 µg/mL) | 1 (≈ 2.36 µg/mL) | 4 (≈ 9.44 µg/mL)
3 | H-GKPRPYSPRPASHPRPIRV-OH | > 128 | > 128 | > 64 | 16 | > 128 | > 128 | 16 | > 64 | > 64 | 32 | > 128 | 64 | 16 | 8
4 | H-GNNRPVYIPQPRPTPHPRL-OH | > 128 | > 64 | > 64 | > 128 | > 128 | > 128 | > 128 | > 64 | > 64 | > 128 | > 128 | > 128 | > 128 | > 128

More lines, now with the values ahead:

Row | MIC (Acinetobacter baumannii) [µM] | MIC (Escherichia coli [1]) [µM] | MIC (Escherichia coli [2]) [µM] | MIC (Escherichia coli [3]) [µM] | MIC (Klebsiella pneumoniae [4]) [µM] | MIC (Klebsiella pneumoniae [5]) [µM] | MIC (Salmonella enteritidis [6]) [µM] | MIC [7] [µM] | MIC (Staphylococcus aureus) [µM] | MIC (Salmonella typhimurium) [µM] | MIC (Pseudomonas aeruginosa) [µM] | MIC (Escherichia coli [8]) [µM] | MIC (Escherichia coli [9]) [µM] | MIC (Salmonella enteritidis [10]) [µM] | Compound
5 | > 64 | > 64 | > 64 | 64 | > 128 | > 128 | > 64 | > 64 | > 64 | > 64 | > 128 | 64 | 32 | 32 | H-GKPRPYSPRPSHPRPIRV-OH
6 | > 64 | > 64 | > 64 | > 64 | > 64 | > 64 | > 64 | > 64 | > 64 | > 64 | > 64 | > 64 | > 64 | > 64 | CC[C@H](C)[C@@H]1NC(=O)[C@@H]2CCCN2C(=O)[C@H](CCCNC(=N)N)NC(=O)[C@@H]2CCCN2C(=O)[C@H](Cc2cnc[nH]2)NC(=O)[C@H](CO)NC(=O)[C@H]([C@@H](C)O)NC(=O)[C@@H]2CCCN2C(=O)[C@H](CCCNC(=N)N)NC(=O)[C@@H]2CCCN2C(=O)[C@H](CO)NC(=O)[C@H](Cc2ccc(O)cc2)NC(=O)[C@@H]2CCCN2C(=O)[C@H](CCCNC(=N)N)NC(=O)[C@@H]2CCCN2C(=O)[C@H](CCCCN)NC(=O)CNC(=O)[C@H](C(C)C)NC(=O)[C@H](CCCNC(=N)N)NC(=O)[C@H]([C@@H](C)CC)NC(=O)[C@@H]2CCCN2C(=O)[C@H](CCCNC(=N)N)NC(=O)[C@@H]2CCCN2C(=O)[C@H](Cc2cnc[nH]2)NC(=O)[C@H](CO)NC(=O)[C@H]([C@@H](C)O)NC(=O)[C@@H]2CCCN2C(=O)[C@H](CCCNC(=N)N)NC(=O)[C@@H]2CCCN2C(=O)[C@H](CO)NC(=O)[C@H](Cc2ccc(O)cc2)NC(=O)[C@@H]2CCCN2C(=O)[C@H](CCCNC(=N)N)NC(=O)[C@@H]2CCCN2C(=O)[C@H](CCCCN)NC(=O)CNC(=O)[C@H](C(C)C)NC(=O)[C@H](CCCNC(=N)N)NC1=O (HELM PEPTIDE1{G.K.P.R.P.Y.S.P.R.P.T.S.H.P.R.P.I.R.V.G.K.P.R.P.Y.S.P.R.P.T.S.H.P.R.P.I.R.V}$PEPTIDE1,PEPTIDE1,1:R1-38:R2$$$V2.0)
7 | > 64 | > 64 | > 64 | > 64 | > 64 | > 64 | > 64 | > 64 | > 64 | > 64 | > 64 | > 64 | > 64 | > 64 | CC[C@H](C)[C@H](NC(=O)[C@@H]1CCCN1C(=O)[C@H](CCCN=C(N)N)NC(=O)[C@@H]1CCCN1C(=O)[C@H](Cc1c[nH]cn1)NC(=O)[C@@H]1CSSC[C@H](NC(=O)[C@H](Cc2ccc(O)cc2)NC(=O)[C@@H]2CCCN2C(=O)[C@H](CCCN=C(N)N)NC(=O)[C@@H]2CCCN2C(=O)[C@H](CCCCN)NC(=O)CN)C(=O)N2CCC[C@H]2C(=O)N[C@@H](CCCN=C(N)N)C(=O)N2CCC[C@H]2C(=O)N[C@@H]([C@@H](C)O)C(=O)N1)C(=O)N[C@@H](CCCN=C(N)N)C(=O)N[C@H](C(=O)O)C(C)C (HELM PEPTIDE1{G.K.P.R.P.Y.C.P.R.P.T.C.H.P.R.P.I.R.V}$PEPTIDE1,PEPTIDE1,7:R3-12:R3$$$V2.0)
8 | > 64 | > 64 | 64 (≈ 140 µg/mL) | > 128 | > 128 | > 128 | > 128 | > 64 | > 64 | > 128 | > 128 | > 128 | > 128 | > 128 | CC[C@H](C)[C@@H]1NC(=O)[C@@H]2CCCN2C(=O)[C@H](CCCN=C(N)N)NC(=O)[C@@H]2CCCN2C(=O)[C@H](Cc2c[nH]cn2)NC(=O)[C@H](CO)NC(=O)[C@H]([C@@H](C)O)NC(=O)[C@@H]2CCCN2C(=O)[C@H](CCCN=C(N)N)NC(=O)[C@@H]2CCCN2C(=O)[C@H](CO)NC(=O)[C@H](Cc2ccc(O)cc2)NC(=O)[C@@H]2CCCN2C(=O)[C@H](CCCN=C(N)N)NC(=O)[C@@H]2CCCN2C(=O)[C@H](CCCCN)NC(=O)CNC(=O)[C@H](C(C)C)NC(=O)[C@H](CCCN=C(N)N)NC1=O (HELM PEPTIDE1{G.K.P.R.P.Y.S.P.R.P.T.S.H.P.R.P.I.R.V}$PEPTIDE1,PEPTIDE1,1:R1-19:R2$$$V2.0)
